From PubChem BioAssay AID504382 (The Scripps Research Institute Molecular Screening Center, 2011)
In all, about 2,500 compounds went through this assay and about 460 (18%) were called active.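 How the source made its calls: active means mean activation above a cutoff of low control average plus 3 SD from the earlier screen (cut at about 12% in these data); inactive means the rest.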 The list is a sample of the results.

Test: compound fluorescence interference without thin filaments, confirmation, artefact control for cardiac RTF calcium sensitizer project, biochemical (AID 504382)
Conditions: IANBD fluorescence interference counterscreen, buffer, EC20 Ca2+; at 7.2 µM; stronger effect = higher value; scaled: EC20 calcium 0, EC100 calcium 100
Outline: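 timing = compound incubation 15 min at 25 °C before fluorescence reading | technique = fluorescence at 480 nm excitation, 540 nm emission | evaluation = interference relative to controls | replication = triplicate wells per compound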
In the case of COC(=O)N1CCN(S(=O)(=O)c2ccc(F)cc2)CC1, the fluorescence artifact activation is reported as -0.07% (inactive). With N#C/C(=C\c1ccc(N2CCOCC2)o1)C(=O)NCC1CCCO1 (centres undefined) the fluorescence artifact activation was -0.1% (inactive). For Cn1c(O)c(/C=N/NC(=O)c2cc3ccccc3cc2O)c2ccccc21, the fluorescence artifact activation was 70% (active). With O=c1[nH][nH]c(C(F)(F)F)c1C=Nc1cccc(Cl)c1 the fluorescence artifact activation was 1.19% (inactive). For COc1ccccc1C(=O)NNC(=O)CCCN1C(=O)/C(=C/c2cccs2)SC1=S, the fluorescence artifact activation was -0.02% (inactive). In the case of O=c1[nH]c2ccccc2nc1/C=C/c1ccc(F)cc1, the fluorescence artifact activation is reported as 0.04% (inactive). In the case of O=C(c1ccc(Cl)cc1)n1cnc2ccccc21, the fluorescence artifact activation is reported as 0.21% (inactive). In the case of CN1CCN(C(=O)c2cc3ccccc3[nH]2)CC1, the fluorescence artifact activation is reported as -0.01% (inactive). With CCOC(=O)CNc1ccc2c(c1)OCO2 the fluorescence artifact activation was 2.35% (inactive). With CCCC(NC(=O)CCc1c(C)c2cc3c(-c4ccccc4)coc3cc2oc1=O)C(=O)O (centres undefined) the fluorescence artifact activation was 35.8% (active). For COc1ccc(OC)c(NC(=O)CNC(=O)Cn2c(C)cc3ccccc3c2=O)c1, the fluorescence artifact activation was 1380% (active). In the case of CC(C)c1ccc(OCC(=O)NC(Cc2c[nH]c3ccccc23)C(=O)O)cc1 (centres undefined), the fluorescence artifact activation is reported as 0.01% (inactive). In the case of O=C(O)c1cc(Cl)ccc1-c1ccc(/C=C/c2cc(C(F)(F)F)[nH]c(=O)n2)o1, the fluorescence artifact activation is reported as 21.8% (active). With COc1cc(/C=C2/SC(=S)N(Cc3ccccc3)C2=O)cc(Cl)c1O the fluorescence artifact activation was 1800% (active). With COc1ccc(/C=N/NC(=O)Cn2c(Cc3ccc(OC)c(OC)c3)nc3ccccc32)cc1 the fluorescence artifact activation was 1.63% (inactive). With O=C(CNCc1cccs1)Nc1cc(S(=O)(=O)N2CCCC2)ccc1Cl the fluorescence artifact activation was 4.18% (inactive). With C[C@H]1CN([C@@H](C)CO)C(=O)Cc2cc(NC(=O)CCC(F)(F)F)ccc2O[C@H]1CN(C)S(C)(=O)=O the fluorescence artifact activation was 0.55% (inactive). For O=C(O)CN1C(=O)/C(=C/c2ccc(SCc3ccccc3)o2)SC1=S, the fluorescence artifact activation was 11.5% (inactive). For N=C1/C(=C\c2coc3ccccc3c2=O)C(=O)N=C2SC=CN12, the fluorescence artifact activation was -0.01% (inactive). For Cc1cc(/C=C2\SC(=S)N(C)C2=O)c(C)n1-c1ccccc1O, the fluorescence artifact activation was 3.34% (inactive). In the case of CCOC(=O)c1cnc2ccccc2c1Nc1ccc(C(=O)O)cc1, the fluorescence artifact activation is reported as 50% (active). In the case of CN1CCc2c(sc(/N=C/c3ccco3)c2C(N)=O)C1, the fluorescence artifact activation is reported as 0.04% (inactive). For Cc1ccc(/C=C/c2ccc(N(C)C)cc2)[n+](C)c1, the fluorescence artifact activation was 1.46% (inactive). In the case of CCOC(=O)c1sc(N)c(C#N)c1COC(=O)CNC(=O)c1cc(OC)c(OC)c(OC)c1, the fluorescence artifact activation is reported as 3.51% (inactive). With Cc1c2ccccc2nc2c(F)c(NCCO)c(F)c(F)c12 the fluorescence artifact activation was 42.9% (active). For Cc1ccc(CNC(=O)CC(C)S(=O)(=O)c2ccc3c(c2)NC(=O)CS3)o1 (centres undefined), the fluorescence artifact activation was 45.8% (active). With CCN(CC)c1ccc(/C=C(/C#N)C(=O)NCc2ccccc2)o1 the fluorescence artifact activation was 0.1% (inactive). In the case of O=C(N/N=C/c1c(O)n(-c2ccc(Cl)cn2)c(=O)c2ccccc12)c1ccncc1, the fluorescence artifact activation is reported as 0.02% (inactive). For CC(=O)Nc1ccc(S(=O)(=O)NCCC(=O)OCC(=O)c2cc(C)ccc2C)cc1, the fluorescence artifact activation was 0.05% (inactive). In the case of O=C(N/N=C/c1cc(Cl)cc(Cl)c1O)c1ccncc1, the fluorescence artifact activation is reported as 2.37% (inactive). In the case of Cc1cc(NC(=O)COC(=O)C(Cc2ccccc2)NC(=O)c2ccco2)no1 (centres undefined), the fluorescence artifact activation is reported as 9.69% (inactive). For COC(=O)C1=C(C(=O)OC)[C@@H]2Nc3ccccc3[C@@]23C[C@@H](C(=O)OC)N(C(=O)c2cccs2)C3=N1, the fluorescence artifact activation was 11.6% (inactive). With COc1ccc(OC)c(/C=N/N=C(\N)c2nonc2N)c1 the fluorescence artifact activation was 9.14% (inactive). In the case of COc1ccc(N2CC(C(=O)Nc3nc(-c4ccccc4)c(C(C)=O)s3)CC2=O)c(OC)c1 (centres undefined), the fluorescence artifact activation is reported as 0.16% (inactive). In the case of Clc1cccc(C[n+]2cc(-c3ccccc3)n3c2CCC3)c1, the fluorescence artifact activation is reported as -0.06% (inactive). With O=S(=O)(Nc1nc2ccccc2nc1NCCO)c1cccc(Cl)c1 the fluorescence artifact activation was 57.1% (active). In the case of CCc1ccccc1NC(=S)NCc1cccn1C, the fluorescence artifact activation is reported as -0.01% (inactive). In the case of CCn1c(CNc2ccc(C(=O)O)cc2)nc2ccccc21, the fluorescence artifact activation is reported as -0.08% (inactive). For Cc1ccc(C2C(C#N)=C(N)SC(N)=C2C#N)cc1, the fluorescence artifact activation was 0.33% (inactive). With Cn1c(=O)c2c(nc(NCCNC(=O)c3ccco3)n2Cc2ccccc2Cl)n(C)c1=O the fluorescence artifact activation was 0.11% (inactive). For O=C(C1=C[C@@H](c2ccc(Br)cc2)C[C@@H](OCc2ccc(CO)cc2)O1)N1CCN(Cc2ccc3c(c2)OCO3)CC1, the fluorescence artifact activation was 0.02% (inactive). In the case of CC(OC(=O)c1c2c(nc3ccccc13)/C(=C\c1ccc3c(c1)OCO3)CCC2)C(=O)Nc1ccc(S(N)(=O)=O)cc1 (centres undefined), the fluorescence artifact activation is reported as 0.03% (inactive). For COC(=O)Cc1ccc(NC(=S)NCCCN2CCOCC2)cc1, the fluorescence artifact activation was -0.02% (inactive). In the case of c1ccc(Nc2nc3ccccc3n3cnnc23)cc1, the fluorescence artifact activation is reported as 0.03% (inactive). In the case of CCOC(=O)c1cnc2c(C)c(Cl)ccc2c1N1CCOCC1, the fluorescence artifact activation is reported as 28.3% (active). In the case of CCOc1ccccc1N(CC(=O)Nc1ccc(OC)c(OC)c1)S(=O)(=O)c1ccccc1, the fluorescence artifact activation is reported as 0.04% (inactive). For O=C(c1ccccc1)c1ccccc1C(=O)c1ccccc1, the fluorescence artifact activation was 0.23% (inactive). In the case of COc1ccc(NC(=O)CCN2CCCC2)c(OC)c1, the fluorescence artifact activation is reported as 27.4% (active). For CCN(CC)c1ccc2c(c1)OC(N)=C(C#N)C2c1cccnc1 (centres undefined), the fluorescence artifact activation was 2.43% (inactive).
